Tests used:
[1] = biological target: T1, NAD-dependent protein deacetylase sirtuin-1 (Homo sapiens) (UniProt Q96EB6); experiment: Activation of human SIRT1 expressed in Escherichia coli BL21Start assessed as concentration required to increase 50% enzyme activity by mass spectrometry assay
T1 sequence (whole entry): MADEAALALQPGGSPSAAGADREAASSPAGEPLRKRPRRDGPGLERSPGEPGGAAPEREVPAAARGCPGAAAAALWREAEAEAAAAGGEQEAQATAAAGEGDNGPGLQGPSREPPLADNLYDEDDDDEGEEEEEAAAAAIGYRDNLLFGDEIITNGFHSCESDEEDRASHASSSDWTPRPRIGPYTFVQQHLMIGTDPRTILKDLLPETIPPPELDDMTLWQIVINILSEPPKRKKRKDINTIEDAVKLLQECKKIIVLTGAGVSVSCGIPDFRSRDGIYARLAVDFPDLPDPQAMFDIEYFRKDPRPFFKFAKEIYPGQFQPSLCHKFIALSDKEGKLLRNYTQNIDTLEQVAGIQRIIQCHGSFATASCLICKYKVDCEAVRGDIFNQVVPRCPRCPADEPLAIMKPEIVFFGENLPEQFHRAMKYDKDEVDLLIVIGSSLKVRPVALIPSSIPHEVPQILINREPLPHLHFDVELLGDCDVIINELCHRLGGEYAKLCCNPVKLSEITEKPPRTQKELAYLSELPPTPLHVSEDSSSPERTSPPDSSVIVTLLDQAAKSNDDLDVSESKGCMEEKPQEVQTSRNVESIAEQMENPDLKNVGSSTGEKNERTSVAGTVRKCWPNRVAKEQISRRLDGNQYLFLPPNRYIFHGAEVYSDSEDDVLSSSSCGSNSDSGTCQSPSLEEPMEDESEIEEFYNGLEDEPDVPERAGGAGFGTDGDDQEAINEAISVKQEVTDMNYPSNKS
Procedure, shortened: (§1)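 Truncated SIRT1 was expressed in E. coli BL21Start (DE3) and purified on Ni2+ chelate. Reaction: 10 nM enzyme, 0.5 µM biotinylated, fluorophore-tagged p53-derived 20-mer acetyl-lysine peptide and 120 µM NAD+, in 50 mM Tris-acetate pH 8 with NaCl, KCl, MgCl2, 5 mM DTT and 0.05% BSA; DMSO vehicle; 25 min at 25 °C. Stopped with formic acid/nicotinamide; acetylated versus deacetylated peptide read by mass spectrometry. EC1.5 is the concentration raising activity by 50%, the mean of three titration curves.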

[2] = biological target: T1, NAD-dependent protein deacetylase sirtuin-1 (Homo sapiens); experiment: Activation of human SIRT1 expressed in Escherichia coli BL21Start assessed as maximum activation of enzyme activity by mass spectrometry assay; procedure, shortened: as §1
[3] = Metabolic stability in mouse microsomes assessed as half life; type: ADME, Microsome
[4] = Metabolic stability in human microsomes assessed as half life; type: ADME, Microsome
[5] = Solubility in water; type: physicochemical
[6] = Cmax in C57BL/6 mouse at 100 mg/kg, po or 10 mg/kg, iv; type: ADME, organism-based; conditions: in vivo
Procedure, shortened: (§2)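 Male C57BL/6 mice (18-22 g; 3 per dose group per time point), given 100 mg/kg po as the hydrochloride salt in 2% HPMC + 0.2% DOSS, or 10 mg/kg iv by tail vein in 10% ethanol/40% polyethylene glycol/50% H2O. Plasma was taken at 5, 30, 120 and 360 min after dosing and drug levels were measured.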

[7] = Oral bioavailability in C57BL/6 mouse at 100 mg/kg; type: ADME, organism-based; conditions: in vivo; procedure, shortened: as §2
[8] = AUC in C57BL/6 mouse at 100 mg/kg, po or 10 mg/kg, iv; type: ADME, organism-based; conditions: plasma; procedure, shortened: as §2
[9] = Terminal half life in C57BL/6 mouse at 100 mg/kg, po or 10 mg/kg, iv; type: ADME, organism-based; conditions: in vivo, read-out: beta t1/2 (converted); procedure, shortened: as §2
[10] = Solubility in buffer at pH 7.4 by HPLC method; type: physicochemical
Procedure, shortened: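 Kinetic solubility was measured in pH 7.4 buffer by HPLC.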

Row | Activity [1] [µM] | Activity [2] [%] | Compound | other results
1 | 0.9 | 665 | O=C(Nc1ccccc1-c1cn2c(CN3CCNCC3)csc2n1)c1cccc(OC(F)(F)F)c1 | 
2 | 0.68 | 301 | O=C(Nc1ccccc1-c1cn2c(CN3CCNCC3)csc2n1)c1cnc2ccccc2c1 | 
3 | 3.2 | 257 | COc1cc(C(=O)Nc2ccccc2-c2cn3cc(CN4CCNCC4)sc3n2)cc(OC)c1OC | 
4 | 0.51 | 808 | O=C(Nc1ccccc1-c1cn2c(CN3CCNCC3)csc2n1)c1cccc(SC(F)F)c1 | 
5 | 48 | 250 | Oc1ccc(/C=C/c2cc(O)cc(O)c2)cc1 | 
6 | 24 | 253 | O=C(Nc1ccccc1-c1cn2c(CN3CCNCC3)csc2n1)c1cc2ccccc2s1 | 
7 | 4.8 | 295 | COc1cc(C(=O)Nc2ccccc2-c2cn3cc(CN(C)C)sc3n2)cc(OC)c1OC | 
8 | 130 | 383 | O=C(Nc1ccccc1-c1cn2c(CN3CCNCC3)csc2n1)C1CCCC1 | 
9 | 6.2 | 619 | COc1ccc(C(=O)Nc2ccccc2-c2cn3c(CN4CCNCC4)csc3n2)cc1F | 
10 | 0.99 | 440 | O=C(Nc1ccccc1-c1cn2c(CN3CCNCC3)csc2n1)c1ccc2ccccc2n1 | 
11 | 0.61 | 381 | O=C(Nc1ccccc1-c1cn2c(CN3CCNCC3)csc2n1)c1cc2ccccc2o1 | 
12 | 14 | 130 | O=C(Cc1ccccc1)Nc1ccccc1-c1cn2c(CN3CCNCC3)csc2n1 | 
13 | 2.5 | 272 | COc1cc(C(=O)Nc2ccccc2-c2cn3ccsc3n2)cc(OC)c1OC | half-life [3]: 0.0833 h; half-life [4]: 0.167 h; solubility [5]: < 100 µg/mL
14 | 3.7 | 928 | COc1cccc(C(=O)Nc2ccccc2-c2cn3c(CN4CCNCC4)csc3n2)c1 | 
15 | 6.9 | 380 | O=C(Nc1ccccc1-c1cn2c(CN3CCNCC3)csc2n1)c1ccc2occc2c1 | 

Second part, the compound before the results:

Row | Compound | Activity [1] [µM] | Activity [2] [%] | other results
16 | O=C(Nc1ccccc1-c1cn2c(CN3CCNCC3)csc2n1)c1ccc2c(c1)OCO2 | 4.9 | 332 | 
17 | O=C(Nc1ccccc1-c1cn2c(CN3CCNCC3)csc2n1)c1ccccc1 | 25 | 322 | 
18 | COc1ccc(C(=O)Nc2ccccc2-c2cn3c(CN4CCNCC4)csc3n2)c(OC)c1 | 31 | 197 | 
19 | O=C(Nc1ccccc1-c1cn2c(CN3CCNCC3)csc2n1)c1cnccn1 | 1.7 | 270 | 
20 | COc1ccc(C(=O)Nc2ccccc2-c2cn3c(CN4CCNCC4)csc3n2)cc1OC | 4.5 | 406 | 
21 | COc1cc(C(=O)Nc2ccccc2-c2cn3c(CN(C)C)csc3n2)cc(OC)c1OC | 1.9 | 270 | 
22 | COc1cc(F)cc(C(=O)Nc2ccccc2-c2cn3c(CN4CCNCC4)csc3n2)c1 | 2.1 | 662 | 
23 | COc1cc(C(=O)Nc2cccc(-c3nc4ncccc4o3)c2)cc(OC)c1OC | 11 | 388 | 
24 | O=C(Nc1ccccc1-c1cn2c(CN3CCNCC3)csc2n1)c1cccc2cccnc12 | 45 | 208 | 
25 | COc1cc(C(=O)Nc2ccccc2-c2cn3c(CN4CCNCC4)csc3n2)cc(OC)c1OC | 1.8 | 271 | half-life [3]: > 5 h; Cmax [6]: 14 µM; bioavailability [7]: 40%; half-life [4]: 1.87 h; AUC [8]: 45000 ng·h/mL; half-life [9]: 6 h; solubility [10]: > 100 µM; solubility [5]: > 10000 µg/mL
26 | COc1cc(C(=O)Nc2cccc(-c3cn4ccsc4n3)c2)cc(OC)c1OC | 7.5 | 380 | 

— ChEMBL document CHEMBL1140923, “Discovery of imidazo[1,2-b]thiazole derivatives as novel SIRT1 activators” (J Med Chem, 2009)
